Results on 27 molecules are retold here after ChEMBL document CHEMBL3870323, “Sulfonamide chalcones: Synthesis and in vitro exploration for therapeutic potential against Brugia malayi” (Eur J Med Chem, 2016).

Calls of active or inactive are those of the source. The calls are words filed in the database; no cut-off is given here.

Series [1] is described as follows: Antifilarial activity against Brugia malayi microfilariae isolated from peritoneal cavity of infected Meriones unguiculatus assessed as loss of motility at 500 uM incubated for 48 hrs by microscopy. The format is functional. The essentials:
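Jird peritoneal Mf washed in RPMI 1640 with gentamycin, penicillin and streptomycin, then held 1 h at 37°C on dishes to remove exudate cells. About 300 Mf in 0.9% saline exposed to compound with shaking at 37°C, 30 min, 150 rpm. 100 Mf per well, in triplicate, then 48 h at 37°C in 5% CO2 in RPMI. Stocks were 2 mM in DMSO; vehicle control 1% DMSO. Motility scored by microscopy; mean ± SEM % loss of motility.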

Series [2] can be described thus: Cytotoxicity against human PBMC after 48 hrs by trypan blue exclusion assay. In kind it is toxicity, cell-based. The following applies: PBMC (peripheral blood mononuclear cells), read-out: LD50. A digest of the protocol:
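Human PBMCs came from healthy donors' venous blood by histopaque-1077 density separation. Cells were washed in RPMI 1640 with 2 mM L-glutamine and resuspended in RPMI with 10% FBS at 1x10^5 cells/ml. Trypan blue exclusion followed the procedure adapted from the microfilarial motility assay. LD50 was taken as the dose giving 50% cytotoxicity.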

The nature of series [3]: Antifilarial activity against Brugia malayi microfilariae isolated from peritoneal cavity of infected Meriones unguiculatus assessed as loss of motility incubated for 48 hrs by microscopy. The format is functional. A digest of the protocol:
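Jird peritoneal Mf cleaned of exudate cells by 1 h adherence at 37°C. Exposed to compound over 1–100 µM final with shaking at 37°C, 30 min, 150 rpm in 0.9% saline. Washed, plated at 100 Mf per well in RPMI, triplicate wells, then 48 h at 37°C in 5% CO2. Vehicle control 1% DMSO. Loss of motility read by microscopy; experiment repeated three times; IC50 calculated.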

A further series relates to Brugia malayi. Description: Induction of apoptosis in Brugia malayi microfilariae isolated from peritoneal cavity of infected Meriones unguiculatus after 48 hrs by acridine orange/ethidium bromide dual staining based epifluorescence microscopy. In kind it is functional. The essentials: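 Mf, control or treated for 48 h, washed and resuspended in cold PBS. Dye mix of 100 µg/mL AO and 100 µg/mL EB in PBS added. Viewed by epifluorescence microscopy with 480/30 nm excitation; green nuclei scored as live, orange/red as apoptotic or dead. Staurosporine was the positive control and untreated Mf the negative control.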

For `Cc1ccc(S(=O)(=O)Nc2ccc(C(=O)/C=C/c3ccccc3Br)cc2)cc1`, in series [1], the Activity was 3.04%.

On to `Cc1ccc(S(=O)(=O)Nc2ccc(C(=O)/C=C/c3ccc(Cl)cc3)cc2)cc1`, for which the Activity in series [1] turned out to be 1.58%.

Consider `O=C(/C=C/c1ccccc1Cl)c1ccc(NS(=O)(=O)c2ccccc2)cc1`, for which the Activity in series [1] came out at 33.3%.

As for `O=C(/C=C/c1ccco1)c1ccc(NS(=O)(=O)c2ccccc2)cc1`, the Activity in series [1] was determined as 8.11%.

As a reminder, the IC50 is the concentration that gives 50% inhibition. For the molecule `Cc1ccc(S(=O)(=O)Nc2ccc(C(=O)/C=C/c3ccc(O)cc3)cc2)cc1`, in series [2], the CC50 at 48 h worked out at 270 µM. Moreover, the Activity in series [1] was determined as 100%. Also, the IC50 in series [3] was 82 µM. In addition, the outcome with Brugia malayi was Active.

In the case of `CS(=O)(=O)Nc1ccc(C(=O)/C=C/c2ccc([N+](=O)[O-])cc2)cc1`, in series [2], the CC50 at 48 h is 188 µM. In addition, in series [1], the Activity worked out at 100%. Further, in series [3], the IC50 was 4.4 µM. The outcome in the series with Brugia malayi was Active.

Turning to `Cc1ccc(/C=C/C(=O)c2ccc(NS(=O)(=O)c3ccccc3)cc2)cc1`, in series [1], the Activity came out at 6.34%.

As for `COc1ccc(/C=C/C(=O)c2ccc(NS(=O)(=O)c3ccccc3)cc2)cc1`, the Activity in series [1] worked out at 1.81%.

For `Cc1ccc(S(=O)(=O)Nc2ccc(C(=O)/C=C/c3ccccc3)cc2)cc1`, the CC50 at 48 h in series [2] is 335 µM. Further, the Activity in series [1] amounted to 100%. The IC50 in series [3] amounted to 9.7 µM. In addition, the result in the series with Brugia malayi was Active.

For `O=C(/C=C/c1ccc([N+](=O)[O-])cc1)c1ccc(NS(=O)(=O)c2ccccc2)cc1`, the Activity in series [1] was 100%. Besides, in the series with Brugia malayi, the outcome was Active.

On to `Cc1ccc(S(=O)(=O)Nc2ccc(C(=O)/C=C/c3ccccc3Cl)cc2)cc1`, for which the Activity in series [1] was determined as 4.1%.

`O=C(/C=C/c1ccc(F)cc1)c1ccc(NS(=O)(=O)c2ccccc2)cc1`: the CC50 at 48 h in series [2] worked out at 217 µM. In series [1], the Activity was 100%. Besides, the IC50 in series [3] came out at 4.5 µM. Moreover, the result in the series with Brugia malayi was Active.

Take `Cc1ccc(S(=O)(=O)Nc2ccc(C(=O)/C=C/c3cccc(Br)c3)cc2)cc1`: the CC50 at 48 h in series [2] came out at 80 µM. The Activity in series [1] turned out to be 100%. Further, the IC50 in series [3] was determined as 15 µM. Moreover, the outcome with Brugia malayi was Active.

For the molecule `COc1ccc(/C=C/C(=O)c2ccc(NS(=O)(=O)c3ccc(C)cc3)cc2)cc1`, the Activity in series [1] was 82.7%.

Regarding `O=C(/C=C/c1ccccc1)c1ccc(NS(=O)(=O)c2ccccc2)cc1`, the Activity in series [1] was 4.52%.

`O=C(/C=C/c1ccc(O)cc1)c1ccc(NS(=O)(=O)c2ccccc2)cc1`: the Activity in series [1] was 5.2%.

Regarding `O=C(/C=C/c1ccc(Br)s1)c1ccc(NS(=O)(=O)c2ccccc2)cc1`, in series [1], the Activity was 9%.

With `O=C(/C=C/c1ccc(Cl)cc1)c1ccc(NS(=O)(=O)c2ccccc2)cc1`, the CC50 at 48 h in series [2] turned out to be 177 µM. In series [1], the Activity was 100%. Further, in series [3], the half-maximal inhibitory concentration (IC50) was 17 µM. In the series with Brugia malayi, the outcome was Active.

As to `Cc1ccc(S(=O)(=O)Nc2ccc(C(=O)/C=C/c3ccc(-c4ccccc4)cc3)cc2)cc1`, the Activity in series [1] was 6.24%.

On to `CN(C)c1ccc(/C=C/C(=O)c2ccc(NS(=O)(=O)c3ccccc3)cc2)cc1`, for which the Activity in series [1] turned out to be 3.75%.

In the case of `CS(=O)(=O)Nc1ccc(C(=O)/C=C/c2ccccc2)cc1`, in series [2], the CC50 at 48 h was determined as 134 µM. In addition, in series [1], the Activity turned out to be 100%. For the same molecule, the IC50 in series [3] amounted to 32 µM. Moreover, the result with Brugia malayi was Active.

With `COc1ccc(/C=C/C(=O)c2ccc(NS(C)(=O)=O)cc2)cc1`, the CC50 at 48 h in series [2] was determined as 194 µM. In series [1], the Activity came to 100%. For the same molecule, in series [3], the half-inhibitory concentration (IC50) worked out at 60 µM. The result in the series on Brugia malayi was Active.

As to `Cc1ccc(/C=C/C(=O)c2ccc(NS(=O)(=O)c3ccc(C)cc3)cc2)cc1`, in series [2], the CC50 at 48 h stood at 140 µM. Moreover, in series [1], the Activity came to 100%. Moreover, the IC50 in series [3] came to 8.2 µM. Also, the result in the series on Brugia malayi was Active.

Turning to `Cc1ccc(S(=O)(=O)Nc2ccc(C(=O)/C=C/c3ccc(C(C)C)cc3)cc2)cc1`, the CC50 at 48 h in series [2] amounted to 50 µM. Besides, the Activity in series [1] is 100%. Further, the IC50 in series [3] is 20 µM. The result in the series on Brugia malayi was Active.

As for `O=C(/C=C/c1ccccc1Br)c1ccc(NS(=O)(=O)c2ccccc2)cc1`, the Activity in series [1] is 13.4%.

Take `O=C(/C=C/c1ccc(Br)cc1)c1ccc(NS(=O)(=O)c2ccccc2)cc1`: the CC50 at 48 h in series [2] is 265 µM. For the same molecule, in series [1], the Activity was found to be 100%. The IC50 in series [3] was determined as 70 µM. Besides, the result in the series on Brugia malayi was Active.

For the molecule `Cc1ccc(S(=O)(=O)Nc2ccc(C(=O)/C=C/c3ccc(Br)cc3)cc2)cc1`, the CC50 at 48 h in series [2] stood at 220 µM. For the same molecule, the Activity in series [1] turned out to be 100%. Also, the IC50 in series [3] worked out at 4.6 µM. Besides, the result in the series on Brugia malayi was Active.
